In ChEMBL document CHEMBL3286193, “Discovery of a series of 2,5-diaminopyrimidine covalent irreversible inhibitors of Bruton's tyrosine kinase with in vivo antitumor activity” (J Med Chem, 2014):
≈ marks a conversion by molar mass, not a printed value. Calls of active or inactive are those of the source. No cut-off for these calls is given here.

Columns and labels:
[1] = molecular target: T1, Tyrosine-protein kinase BTK (Homo sapiens, UniProt Q06187); test: Inhibition of Btk (unknown origin) after 1 hr by HTRF assay
Method in brief: (§1)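 Recombinant kinases tested by HTRF KinEase protocol. Enzyme preincubated with inhibitor for a fixed 10 min. IC50 values are means of duplicates.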

WSU-NHL = test: Cytotoxicity against human WSU-NHL cells assessed as growth inhibition after 72 hrs by CellTiter-Glo luminescent cell viability assay; format: functional
Method in brief: (§2)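 Lymphoma cells seeded at 5000 cells/well, incubated 24 h, then exposed to compounds for 72 h. Viability read by CellTiter-Glo luminescence. GI50 from dose−response curves, mean of two or three independent experiments in triplicate.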

[2] = Stability of the compound in FaSSIF assessed as compound remaining at 1 uM measured at 24 hrs by LC-MS analysis; format: ADME; conditions: read-out: Stability
Method in brief: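 Compound solutions in FaSSIF shaken at 350 rpm at 37 °C. Samples taken at 2, 6, 10 and 24 h and quantified by LC−MS as % remaining.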

[3] = Solubility of the compound in FaSSIF; format: ADME
[4] = molecular target: T1, Tyrosine-protein kinase BTK; test: Inhibition of Btk phosphorylation at Tyr551 in human Ramos cells after 1 hr by Western blot analysis; format: cell-based
[5] = molecular target: Tyrosine-protein kinase Tec (Homo sapiens, UniProt P42680); test: Inhibition of Tec (unknown origin) after 1 hr by HTRF assay; method in brief: as §1
[6] = Clearance in mouse liver microsomes by LC-MS/MS analysis; format: ADME; conditions: read-out: CLH
Method in brief: (§3)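 Liver microsomes incubated with compound and NADPH at 37 °C. Samples taken at several time points, centrifuged, and supernatants analyzed by LC−MS/MS. t1/2 and CL calculated by first-order kinetics. Testosterone, propranolol and clozapine served as positive controls.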

[7] = molecular target: T1, Tyrosine-protein kinase BTK; test: Inhibition of Btk in human Ramos cells assessed as inhibition of PLC-gamma2 phosphorylation at Tyr1217 after 1 hr by Western blot analysis; format: cell-based
[8] = Volume of distribution at steady state in ICR mouse at 1 mg/kg, iv by LC-MS analysis; format: ADME, organism-based; set-up: dose 1 mg/kg, route intravenous; conditions: in vivo, read-out: Vdss
Method in brief: (§4)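 ICR mice (n = 3) given a single intravenous injection at 1 mg/kg. Blood sampled at various time points and analyzed by LC−MS to derive t1/2, CL and Vss.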

[9] = molecular target: Tyrosine-protein kinase Blk (Homo sapiens, UniProt P51451); test: Inhibition of Blk (unknown origin) after 1 hr by HTRF assay; method in brief: as §1
[10] = molecular target: Cytoplasmic tyrosine-protein kinase BMX (Homo sapiens, UniProt P51813); test: Inhibition of Bmx (unknown origin) after 1 hr by HTRF assay; method in brief: as §1
[11] = system: Liver microsomes (Mus musculus); test: Clearance in mouse liver microsomes by LC-MS/MS analysis
[12] = Clearance in ICR mouse at 1 mg/kg, iv by LC-MS analysis; format: ADME, organism-based; set-up: dose 1 mg/kg, route intravenous; conditions: in vivo; method in brief: as §4
[13] = Cytotoxicity against human Pfeiffer cells assessed as growth inhibition after 72 hrs by CellTiter-Glo luminescent cell viability assay; format: functional; method in brief: as §2
[14] = Cytotoxicity against human DOHH2 cells assessed as growth inhibition after 72 hrs by CellTiter-Glo luminescent cell viability assay; format: functional, DOHH-2; method in brief: as §2
[15] = molecular target: T1, Tyrosine-protein kinase BTK; test: Binding affinity to Btk kinase domain (387 to 659) (unknown origin) assessed as compound-protein covalent adduct formation at 1:3 protein to compound molar ratio at 4 degC after 1 hr by LC-MS analysis
Method in brief: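 Btk kinase domain (residues 387−659, MW 32136) incubated with 3 equiv of compound at 4 °C for 1 h. Mass spectrometry of the intact protein checked for mass peak shift consistent with 1-to-1 protein−compound adducts.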

[16] = Cytotoxicity against human SU-DHL6 cells assessed as growth inhibition after 72 hrs by CellTiter-Glo luminescent cell viability assay; format: functional, SU-DHL-6; method in brief: as §2
[17] = molecular target: T1, Tyrosine-protein kinase BTK; test: Irreversible inhibition of Btk phosphorylation at Tyr551 in human Ramos cells at 1 uM incubated for 1 hr followed by compound washout with fresh media measured after 2 hrs by Western blot analysis; format: cell-based
Method in brief: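 Ramos cells (5 × 10⁵) seeded overnight, treated with compound 1 h, then washed out with fresh media for 2 h. Cells stimulated with goat anti-human IgM for 3−5 min, lysed by boiling in SDS buffer, and Btk Tyr551 phosphorylation assessed by Western blot.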

[18] = molecular target: Tyrosine-protein kinase JAK3 (Homo sapiens, UniProt P52333); test: Inhibition of Jak3 (unknown origin) after 1 hr by HTRF assay; method in brief: as §1
[19] = molecular target: Tyrosine-protein kinase ITK/TSK (Homo sapiens, UniProt Q08881); test: Inhibition of Itk (unknown origin) after 1 hr by HTRF assay; method in brief: as §1
[20] = molecular target: Receptor tyrosine-protein kinase erbB-2 (Homo sapiens, UniProt P04626); test: Inhibition of HER2 (unknown origin) after 1 hr by HTRF assay; method in brief: as §1
[21] = Half life in ICR mouse at 1 mg/kg, iv by LC-MS analysis; format: ADME, organism-based; set-up: dose 1 mg/kg, route intravenous; conditions: in vivo; method in brief: as §4
[22] = molecular target: Receptor tyrosine-protein kinase erbB-4 (Homo sapiens, UniProt Q15303); test: Inhibition of HER4 (unknown origin) after 1 hr by HTRF assay; method in brief: as §1
[23] = molecular target: Tyrosine-protein kinase TXK (Homo sapiens, UniProt P42681); test: Inhibition of Rlk (unknown origin) after 1 hr by HTRF assay; method in brief: as §1
[24] = Half life in mouse liver microsomes by LC-MS/MS analysis; format: ADME; method in brief: as §3
[25] = molecular target: T2, Epidermal growth factor receptor (Homo sapiens, UniProt P00533); test: Inhibition of EGFR (unknown origin) after 1 hr by HTRF assay
Method in brief: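 Commercial recombinant kinase, assayed in the HTRF KinEase format following the kit protocol. Enzyme and inhibitor were preincubated for a fixed 10 min before the reaction.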

Mus musculus = test: Toxicity in CB17 SCID mouse xenografted with human DOHH2 cells assessed as body weight fluctuations at 10 mg/kg, iv qd administered for 14 days measured over 14 days of compound treatment; format: organism-based, DOHH-2; set-up: dose 10 mg/kg, route intravenous; conditions: in vivo, 336 h
Method in brief: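 Female CB17/SCID mice carried subcutaneous DoHH2 xenografts (5 × 10⁶ cells injected), randomised at ~167 mm³ mean tumour volume into four groups (n = 6/group). Compound was given intravenously via the tail vein once daily for 14 consecutive days. Body weights were tracked over time throughout the study.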

[26] = molecular target: T2, Epidermal growth factor receptor; conditions: 5 nM
[27] = Plasma concentration in CB17 SCID mouse xenografted with human DOHH2 cells at 10 mg/kg, iv qd administered for 14 days measured at 2 hrs post last dose; format: ADME, organism-based, DOHH-2; set-up: dose 10 mg/kg, route intravenous
Method in brief: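 Female CB17/SCID mice were given 5 × 10⁶ DoHH2 cells subcutaneously. When tumours averaged ~167 mm³, mice were randomised into four groups (n = 6/group). Dosing was by tail-vein injection once daily for 14 consecutive days. Plasma compound levels were determined at 2 and 24 h after the final dose.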

T1 sequence (Q06187 whole entry): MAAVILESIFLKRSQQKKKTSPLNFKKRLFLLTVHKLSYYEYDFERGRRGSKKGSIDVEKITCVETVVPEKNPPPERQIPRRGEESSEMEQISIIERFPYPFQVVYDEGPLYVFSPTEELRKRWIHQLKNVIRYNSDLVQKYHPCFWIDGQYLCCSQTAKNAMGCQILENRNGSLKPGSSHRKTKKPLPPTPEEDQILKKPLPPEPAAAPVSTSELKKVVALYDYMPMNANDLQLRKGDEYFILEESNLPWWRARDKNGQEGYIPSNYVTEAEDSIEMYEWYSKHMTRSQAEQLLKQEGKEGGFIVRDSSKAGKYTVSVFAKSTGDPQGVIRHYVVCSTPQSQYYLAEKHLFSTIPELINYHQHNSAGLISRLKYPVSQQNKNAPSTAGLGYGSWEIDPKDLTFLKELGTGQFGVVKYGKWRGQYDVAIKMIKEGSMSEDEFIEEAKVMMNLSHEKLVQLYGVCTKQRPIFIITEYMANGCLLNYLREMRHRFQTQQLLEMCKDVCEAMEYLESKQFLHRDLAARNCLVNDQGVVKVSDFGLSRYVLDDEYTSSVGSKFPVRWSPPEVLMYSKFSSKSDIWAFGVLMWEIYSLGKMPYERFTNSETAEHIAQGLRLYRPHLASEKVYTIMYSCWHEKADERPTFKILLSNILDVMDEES
T2 sequence (P00533 whole entry): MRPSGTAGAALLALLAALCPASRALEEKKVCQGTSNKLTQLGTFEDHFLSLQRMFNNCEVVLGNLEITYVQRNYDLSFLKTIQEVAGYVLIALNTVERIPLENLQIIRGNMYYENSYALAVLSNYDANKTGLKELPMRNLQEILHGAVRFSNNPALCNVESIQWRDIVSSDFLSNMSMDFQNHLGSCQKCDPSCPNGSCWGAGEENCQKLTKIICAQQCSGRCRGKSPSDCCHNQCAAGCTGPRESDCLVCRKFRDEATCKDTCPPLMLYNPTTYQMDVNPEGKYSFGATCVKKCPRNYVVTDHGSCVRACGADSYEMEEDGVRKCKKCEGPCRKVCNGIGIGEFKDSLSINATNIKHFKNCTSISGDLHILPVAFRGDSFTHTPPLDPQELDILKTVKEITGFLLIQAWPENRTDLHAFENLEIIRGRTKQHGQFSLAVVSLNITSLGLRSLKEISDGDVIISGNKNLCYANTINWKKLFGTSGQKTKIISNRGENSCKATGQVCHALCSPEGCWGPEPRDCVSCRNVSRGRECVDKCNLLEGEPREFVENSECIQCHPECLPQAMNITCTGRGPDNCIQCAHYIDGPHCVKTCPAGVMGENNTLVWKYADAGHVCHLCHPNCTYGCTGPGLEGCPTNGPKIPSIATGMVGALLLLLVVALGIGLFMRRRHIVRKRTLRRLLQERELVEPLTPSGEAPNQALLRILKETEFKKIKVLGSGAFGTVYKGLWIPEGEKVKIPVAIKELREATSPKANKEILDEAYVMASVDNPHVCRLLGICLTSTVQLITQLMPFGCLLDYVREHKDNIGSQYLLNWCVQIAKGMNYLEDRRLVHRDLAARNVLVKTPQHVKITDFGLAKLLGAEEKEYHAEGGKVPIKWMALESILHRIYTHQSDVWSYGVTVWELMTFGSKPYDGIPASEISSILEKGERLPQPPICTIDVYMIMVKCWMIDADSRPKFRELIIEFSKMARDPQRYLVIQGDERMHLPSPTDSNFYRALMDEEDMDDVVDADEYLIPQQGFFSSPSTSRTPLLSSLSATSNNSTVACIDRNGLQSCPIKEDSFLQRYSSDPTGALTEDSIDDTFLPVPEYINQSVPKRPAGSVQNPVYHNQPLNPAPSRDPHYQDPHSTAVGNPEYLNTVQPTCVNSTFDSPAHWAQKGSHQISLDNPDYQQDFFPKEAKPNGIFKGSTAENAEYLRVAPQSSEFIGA
Tyrosine-protein kinase JAK3, sequence (P52333 whole entry): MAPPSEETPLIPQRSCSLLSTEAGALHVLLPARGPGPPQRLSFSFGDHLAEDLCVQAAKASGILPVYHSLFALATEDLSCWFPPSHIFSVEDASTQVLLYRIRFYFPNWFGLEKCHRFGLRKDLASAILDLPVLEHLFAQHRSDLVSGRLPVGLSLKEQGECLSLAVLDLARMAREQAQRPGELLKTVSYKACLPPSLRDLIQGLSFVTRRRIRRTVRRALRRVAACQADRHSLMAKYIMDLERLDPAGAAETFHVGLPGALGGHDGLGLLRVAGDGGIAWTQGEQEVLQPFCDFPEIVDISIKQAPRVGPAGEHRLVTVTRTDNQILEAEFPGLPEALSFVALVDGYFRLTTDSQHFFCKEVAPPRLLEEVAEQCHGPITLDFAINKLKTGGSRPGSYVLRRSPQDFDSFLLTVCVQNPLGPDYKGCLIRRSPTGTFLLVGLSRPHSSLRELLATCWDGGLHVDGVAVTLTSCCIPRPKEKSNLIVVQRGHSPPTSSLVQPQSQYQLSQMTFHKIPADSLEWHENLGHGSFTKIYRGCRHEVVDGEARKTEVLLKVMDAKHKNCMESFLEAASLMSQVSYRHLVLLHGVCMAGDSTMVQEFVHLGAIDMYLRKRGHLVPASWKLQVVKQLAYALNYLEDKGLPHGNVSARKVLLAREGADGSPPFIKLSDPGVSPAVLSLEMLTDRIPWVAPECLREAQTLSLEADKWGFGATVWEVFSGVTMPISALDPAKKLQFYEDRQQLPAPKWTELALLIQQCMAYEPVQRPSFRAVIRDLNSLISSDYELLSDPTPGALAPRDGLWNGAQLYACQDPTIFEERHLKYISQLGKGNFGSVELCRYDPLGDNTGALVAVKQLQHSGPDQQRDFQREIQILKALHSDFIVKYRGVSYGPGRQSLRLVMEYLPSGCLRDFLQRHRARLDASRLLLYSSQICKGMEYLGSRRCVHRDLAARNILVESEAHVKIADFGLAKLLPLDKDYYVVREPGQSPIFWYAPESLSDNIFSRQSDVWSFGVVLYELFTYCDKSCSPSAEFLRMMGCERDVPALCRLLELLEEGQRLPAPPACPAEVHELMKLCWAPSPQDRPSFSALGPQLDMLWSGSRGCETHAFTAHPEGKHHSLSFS
Cytoplasmic tyrosine-protein kinase BMX, sequence (P51813 whole entry): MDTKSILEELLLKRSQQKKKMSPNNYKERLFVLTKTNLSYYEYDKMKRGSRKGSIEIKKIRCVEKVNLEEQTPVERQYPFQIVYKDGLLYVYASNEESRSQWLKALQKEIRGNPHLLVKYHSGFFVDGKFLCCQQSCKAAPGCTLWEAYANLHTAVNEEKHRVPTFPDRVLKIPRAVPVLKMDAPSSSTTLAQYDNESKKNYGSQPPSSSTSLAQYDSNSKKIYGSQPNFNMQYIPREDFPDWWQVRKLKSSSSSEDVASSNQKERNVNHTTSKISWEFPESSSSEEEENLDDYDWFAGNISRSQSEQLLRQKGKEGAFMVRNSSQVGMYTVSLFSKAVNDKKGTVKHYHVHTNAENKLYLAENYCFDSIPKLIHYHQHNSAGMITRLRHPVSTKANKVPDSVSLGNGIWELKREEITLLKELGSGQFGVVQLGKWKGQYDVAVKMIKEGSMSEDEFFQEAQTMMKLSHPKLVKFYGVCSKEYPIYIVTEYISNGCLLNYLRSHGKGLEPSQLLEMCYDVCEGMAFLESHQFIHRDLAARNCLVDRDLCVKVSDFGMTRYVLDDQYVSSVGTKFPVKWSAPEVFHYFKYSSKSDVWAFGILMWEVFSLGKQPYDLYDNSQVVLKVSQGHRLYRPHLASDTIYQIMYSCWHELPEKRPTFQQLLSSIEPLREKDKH
Tyrosine-protein kinase TXK, sequence (P42681 whole entry): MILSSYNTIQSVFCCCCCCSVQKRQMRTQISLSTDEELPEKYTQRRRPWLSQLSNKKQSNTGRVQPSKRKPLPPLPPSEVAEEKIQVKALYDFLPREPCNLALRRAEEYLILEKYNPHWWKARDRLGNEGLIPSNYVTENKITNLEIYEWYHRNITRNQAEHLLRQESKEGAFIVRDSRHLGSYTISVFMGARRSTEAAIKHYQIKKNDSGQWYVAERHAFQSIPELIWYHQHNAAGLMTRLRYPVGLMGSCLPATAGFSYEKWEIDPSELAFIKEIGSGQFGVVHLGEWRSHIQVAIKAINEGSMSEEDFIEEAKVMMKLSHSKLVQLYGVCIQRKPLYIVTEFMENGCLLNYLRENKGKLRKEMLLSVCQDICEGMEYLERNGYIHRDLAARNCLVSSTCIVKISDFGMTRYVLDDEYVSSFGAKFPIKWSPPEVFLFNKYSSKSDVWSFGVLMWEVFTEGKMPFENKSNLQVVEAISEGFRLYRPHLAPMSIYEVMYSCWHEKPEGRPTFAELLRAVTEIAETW
Tyrosine-protein kinase Tec, sequence (P42680 whole entry): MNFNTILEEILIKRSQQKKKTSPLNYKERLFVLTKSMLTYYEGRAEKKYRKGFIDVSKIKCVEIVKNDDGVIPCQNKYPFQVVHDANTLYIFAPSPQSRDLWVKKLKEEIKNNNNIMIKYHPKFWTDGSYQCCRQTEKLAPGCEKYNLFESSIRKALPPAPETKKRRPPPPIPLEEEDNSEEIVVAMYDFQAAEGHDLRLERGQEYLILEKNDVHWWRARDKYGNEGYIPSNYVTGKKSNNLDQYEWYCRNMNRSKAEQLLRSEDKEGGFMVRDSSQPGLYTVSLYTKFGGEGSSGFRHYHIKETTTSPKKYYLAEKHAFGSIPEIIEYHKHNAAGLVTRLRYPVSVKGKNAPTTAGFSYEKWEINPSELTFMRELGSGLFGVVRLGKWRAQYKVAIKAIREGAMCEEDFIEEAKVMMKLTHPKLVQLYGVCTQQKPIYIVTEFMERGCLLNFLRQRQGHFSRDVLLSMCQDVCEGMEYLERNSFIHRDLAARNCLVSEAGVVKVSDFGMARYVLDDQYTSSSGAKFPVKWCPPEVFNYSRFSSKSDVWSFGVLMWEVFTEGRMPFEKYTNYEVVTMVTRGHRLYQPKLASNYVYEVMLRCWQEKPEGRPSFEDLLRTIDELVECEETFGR

Cc1ccc(NC(=O)c2cccc(C(F)(F)F)c2)cc1C(=O)Nc1cnc(Nc2cccc(NC(=O)/C=C/CN(C)C)c2)nc1
IC50 [1]: 15 nM

COc1cccc(Nc2ncc(NC(=O)c3cc(NC(=O)c4cccc(C(F)(F)F)c4)ccc3C)cn2)c1
IC50 [1]: 53 nM

CCC(=O)N(C(=O)CC)c1cccc(Nc2ncc(NC(=O)c3cc(NC(=O)c4cccc(C(F)(F)F)c4)ccc3C)cn2)c1
IC50 [1]: 1410 nM

Cc1ccc(NC(=O)c2cccc(C(F)(F)F)c2)cc1C(=O)Nc1cnc(NC2CC2)nc1
IC50 [1]: 2150 nM

Cc1ccc(NC(=O)c2cccc(C(F)(F)F)c2)cc1C(=O)Nc1cnc(Nc2ccccc2)nc1
IC50 [1]: 133 nM

Nc1cccc(Nc2ncc(NC(=O)c3cc(NC(=O)c4cccc(C(F)(F)F)c4)ccc3F)cn2)c1
IC50 [1]: 47 nM

C=CC(=O)N(C(=O)C=C)c1cccc(Nc2ncc(NC(=O)c3cc(NC(=O)c4cccc(C(F)(F)F)c4)ccc3C)cn2)c1
IC50 [1]: 208 nM

CCC(=O)Nc1ccc(C)c(C(=O)Nc2cnc(Nc3cccc(N)c3)nc2)c1
IC50 [1]: 8560 nM

Cc1ccc(NC(=O)c2cccc(C(F)(F)F)c2)cc1C(=O)Nc1cnc(Nc2cccc(NC(=O)CCN(C)C)c2)nc1
IC50 [1]: 14 nM

C=CC(=O)NCC(=O)Nc1cccc(Nc2ncc(NC(=O)c3cc(NC(=O)c4cccc(C(F)(F)F)c4)ccc3C)cn2)c1
GI50 (WSU-NHL): 29 nM | remaining at 24 h, 1 µM [2]: 99% | IC50 [1]: < 4.4 nM | solubility [3]: 2.23 µM (≈ 1.38 µg/mL) | IC50 [4]: 13 nM | IC50 [5]: 6.3 nM | microsomal CLint [6]: 28.1 µL/min/mg | IC50 [7]: 13 nM | Vd [8]: 0.13 L/kg | IC50 [9]: 4.2 nM | IC50 [10]: 0.71 nM | CLH [11]: 49.8 mL/min/kg | clearance [12]: 11.5 mL/min/kg | GI50 ([13]; Homo sapiens, Pfeiffer, 72 h): 8 nM | GI50 ([14]; Homo sapiens, DOHH-2, 72 h): 40 nM | Activity [15]: Active | GI50 ([16]; Homo sapiens, SU-DHL-6, 72 h): 43 nM | inhibition [17]: Active | IC50 [18]: 6370 nM | IC50 [19]: > 30000 nM | IC50 [20]: 7 nM | half-life [21]: 36 min | IC50 [22]: 3.3 nM | IC50 [23]: 1.4 nM | half-life [24]: 35.4 min | IC50 [25]: 7 nM

C/C=C/C(=O)Nc1cccc(Nc2ncc(NC(=O)c3cc(NC(=O)c4cccc(C(F)(F)F)c4)ccc3C)cn2)c1
IC50 [1]: 36 nM

CCNc1ncc(NC(=O)c2cc(NC(=O)c3cccc(C(F)(F)F)c3)ccc2C)cn1
IC50 [1]: 1110 nM

Cc1ccc(NC(=O)c2cccc(C(F)(F)F)c2)cc1C(=O)Nc1cnc(Nc2ccc(N)cc2)nc1
IC50 [1]: 8 nM

Cc1ccc(NC(=O)c2cccc(C(F)(F)F)c2)cc1C(=O)Nc1cnc(Nc2cccc(C(F)(F)F)c2)nc1
IC50 [1]: 304 nM

Nc1cccc(Nc2ncc(NC(=O)c3cccc(C(=O)Nc4cccc(C(F)(F)F)c4)c3)cn2)c1
IC50 [1]: 45 nM

Cc1ccc(NC(=O)c2ccc3ccccc3c2)cc1C(=O)Nc1cnc(Nc2cccc(N)c2)nc1
IC50 [1]: 39 nM

Cc1ccc(NC(=O)c2cccc(N(C)C)c2)cc1C(=O)Nc1cnc(Nc2cccc(N)c2)nc1
IC50 [1]: 47 nM

C=CS(=O)(=O)Nc1cccc(Nc2ncc(NC(=O)c3cc(NC(=O)c4cccc(C(F)(F)F)c4)ccc3C)cn2)c1
IC50 [1]: 16 nM

Cc1ccc(NC(=O)c2cccc(C(F)(F)F)c2)cc1C(=O)Nc1cnc(Nc2cccc(F)c2)nc1
IC50 [1]: 52 nM

Cc1ccc(NC(=O)c2cccc(C(F)(F)F)c2)cc1C(=O)Nc1cnc(Nc2cccc(N)c2)nc1
IC50 [1]: 14 nM

Cc1ccc(NC(=O)C2CC2)cc1C(=O)Nc1cnc(Nc2cccc(N)c2)nc1
IC50 [1]: 4950 nM

C=CC(=O)Nc1cccc(Nc2ncc(NC(=O)c3cc(NC(=O)c4cccc(F)c4)ccc3C)cn2)c1
IC50 [1]: 48 nM

Cc1ccc(NC(=O)c2cccc(C(F)(F)F)c2)cc1C(=O)Nc1cnc(Nc2cccc(NC(=O)Cn3sc4ccccc4c3=O)c2)nc1
IC50 [1]: 18 nM

Cc1ccc(NC(=O)/C=C/c2ccccc2)cc1C(=O)Nc1cnc(Nc2cccc(N)c2)nc1
IC50 [1]: 24 nM

Cc1ccc(NC(=O)c2cc(Cl)cc(C(F)(F)F)c2)cc1C(=O)Nc1cnc(Nc2cccc(N)c2)nc1
IC50 [1]: 18 nM

Cc1ccc(NC(=O)c2cccc(C(F)(F)F)c2)cc1C(=O)Nc1cnc(N)nc1
IC50 [1]: 3420 nM

Nc1cccc(Nc2ncc(NC(=O)c3cccc(NC(=O)c4cccc(C(F)(F)F)c4)c3)cn2)c1
IC50 [1]: 233 nM

CCC(=O)Nc1cccc(Nc2ncc(NC(=O)c3cc(NC(=O)c4cccc(C(F)(F)F)c4)ccc3C)cn2)c1
IC50 [1]: 15 nM | inhibition [17]: inactive

C=CC(=O)Nc1cccc(Nc2ncc(NC(=O)c3cc(NC(=O)c4ccc(Cl)c(C(F)(F)F)c4)ccc3C)cn2)c1
IC50 [1]: 11 nM

Nc1cccc(Nc2ncc(NC(=O)c3cc(NC(=O)c4cccc(C(F)(F)F)c4)ccc3Cl)cn2)c1
IC50 [1]: 11 nM

C=CC(=O)Nc1cccc(Nc2ncc(NC(=O)c3cc(NC(=O)c4ccc5ccccc5c4)ccc3C)cn2)c1
IC50 [1]: 22 nM

Cc1ccc(NC(=O)c2ccc(Cl)c(C(F)(F)F)c2)cc1C(=O)Nc1cnc(Nc2cccc(N)c2)nc1
IC50 [1]: 9 nM

Cc1ccc(NC(=O)c2cccc(C(F)(F)F)c2)cc1C(=O)Nc1cnc(Nc2cccc(NC(=O)CCl)c2)nc1
IC50 [1]: 15 nM

Cc1ccc(NC(=O)c2ccc(C(F)(F)F)cc2)cc1C(=O)Nc1cnc(Nc2cccc(N)c2)nc1
IC50 [1]: 25 nM

Cc1ccc(NC(=O)c2cccc(F)c2)cc1C(=O)Nc1cnc(Nc2cccc(N)c2)nc1
IC50 [1]: 166 nM

C=CC(=O)N1CCC[C@@H](n2nc(-c3ccc(Oc4ccccc4)cc3)c3c(N)ncnc32)C1 [IBRUTINIB]
Activity (Mus musculus): Non-toxic | inhibition [26]: Active | GI50 [13]: 2 nM | GI50 [14]: 410 nM | GI50 [16]: 580 nM | concentration at 2 h [27]: 479 ng/mL

Cc1ccc(NC(=O)c2cccc(Cl)c2)cc1C(=O)Nc1cnc(Nc2cccc(N)c2)nc1
IC50 [1]: 20 nM

Cc1ccc(NC(=O)Nc2cccc(C(F)(F)F)c2)cc1C(=O)Nc1cnc(Nc2cccc(N)c2)nc1
IC50 [1]: 63 nM
